Measured values taken from ChEMBL document CHEMBL4699414, “Hit-to-lead optimization of novel benzimidazole phenylacetamides as broad spectrum trypanosomacides” (RSC Med Chem, 2020).

Experiments:
[1] = Cytotoxicity against human HEK293 cells assessed as reduction in cell viability measured after 48 hrs by resazurin assay; assay type: cell-based
How it was run: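 HEK293 cells from ATCC; Alamar Blue viability read-out run per earlier method.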

[2] = test system: Trypanosoma brucei brucei; assay: Antitrypanosomal activity against Trypanosoma brucei brucei Lister 427 assessed as parasite growth inhibition measured after 48 hrs by alamar blue assay; details: Lister 427, 48 h
[3] = Lipophilicity, logP of the compound; assay type: physicochemical; details: octanol/water
[4] = Cytotoxicity against human HepG2 cells assessed as reduction in cell viability measured after 48 hrs by CellTiter-Glo assay; assay type: cell-based
How it was run: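 HepG2 human hepatoma cells from GSK Biological Reagents and Assay Development (Stevenage, UK); viability read-out per earlier method.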

[5] = test system: Trypanosoma cruzi; assay: Antitrypanosomal activity against Trypanosoma cruzi infected in rat H9c2 infected with trypomastigotes from parasite-infected monkey LLC-MK2 cells measured after 72 hrs by DRAQ5 DNA dye based microscopic imaging analysis; assay type: functional, organism-based; details: H9c2, 72 h
[6] = Cytotoxicity against rat H9c2 cells assessed as reduction in cell viability; assay type: cell-based

Compound	IC50 [2] [µM]	logP [3]	IC50 [5] [µM]	CC50 at 48 h [1] [µM]	CC50 at 48 h [4] [µM]	CC50 [6] [µM]
CCCn1c(NC(=O)Cc2ccc(Cl)cc2)nc2c(OC)cccc21	> 83	4.6	3.2	> 83	> 50	> 50
CCCc1c(NC(=O)Cc2ccc(Cl)cc2)ncc2ccccc12		5.4	0.5		7.94	3.2
CCCn1c(NC(=O)Cc2ccccc2OC)nc2ccccc21	> 83	4	6.3	> 83	> 50	13
CCCn1c(NC(=O)Cc2ccc(Br)cc2)nc2ccccc21	5	4.9	2	> 83	> 50	> 50
CCCn1c(NC(=O)Cc2ccc(O)cc2)nc2ccccc21	> 83	3.8	40	> 83	> 50	> 50
CCCn1c(NC(=O)Cc2ccccc2)nc2ccccc21	4.1	4.1	4	> 83	> 50	> 50
C=CCc1c(NC(=O)Cc2ccc(Cl)cc2)ncc2ccccc12	> 83	5.1	20	> 83	> 50	> 50
CCCn1c(NC(=O)Nc2ccc(Cl)cc2)nc2ccccc21	5.4	4.8	2.5	5.2	40	> 50
CCCn1c(NC(=O)Cc2ccc(Cl)nc2)nc2ccccc21	> 83	3.7	7.9	> 83	> 50	> 50
CCCn1c(NC(=O)Cc2ccc(Cl)cc2)nc2cccc(C)c21	9.4	5.2	1.3	> 83	> 50	> 50
CCCn1c(NC(=O)Cc2cccc(OC)c2)nc2ccccc21	4.3	4	4	> 83	> 50	> 50
O=C(Cc1ccc(Cl)cc1)Nc1nc2ccccc2[nH]1		3.6	50	> 83	> 50	> 50
CCCn1c(NC(=O)Cc2ccc(OC)cc2)nc2ccccc21	5.2	4	3.2	> 83	> 50	> 50
CCCn1c(C(=O)NCc2ccc(Cl)cc2)nc2ccccc21	> 83	4.1	10	> 83	> 50	16
CCCCC(=O)Nc1nc2ccccc2n1CCC	11	3.9	13	2.6	> 50	25
CCCn1c(NC(=O)Cc2ccc3ccccc3c2)nc2ccccc21	5.5	5.1	1.3	> 83	25	> 50
CCCn1c(NC(=O)Cc2ccc(OC(C)=O)cc2)nc2ccccc21	14	3.7	32	> 83	> 50	> 50
CCCCCCCCC(=O)Nc1nc2ccccc2n1CCC	7.3	5.7	2.5	> 83	> 50	20
CCCn1c(NC(=O)Cc2ccc(C(F)(F)F)cc2)nc2ccccc21	4.5	5	1	> 83	> 50	> 50
CCCn1c(NC(=O)c2ccccc2)nc2ccccc21	3.8	4.1	5	> 83	25	> 50
O=C(Cn1ccnc1[N+](=O)[O-])NCc1ccccc1 [BENZNIDAZOLE]			1.58			31.6
CCCCn1c(NC(=O)Cc2ccc(Cl)cc2)nc2ccccc21	4.4	5.2	1.6	> 83	> 50	13
CCCn1c(NC(=O)Cc2ccc(Cl)cc2)nc2cc(Br)ccc21	16	5.5	0.79	> 83		> 50
CCCn1c(NC(=O)Cc2ccc(Cl)cc2)nc2ccc(C)cc21	15	5.2		> 83		

The remaining molecules from weak to strong by IC50 [2], led by results:

IC50 [2] [µM]	logP [3]	IC50 [5] [µM]	Compound	CC50 at 48 h [1] [µM]	CC50 at 48 h [4] [µM]	CC50 [6] [µM]
3.8	3.8	3.2	Cn1c(NC(=O)Cc2ccc(Cl)cc2)nc2ccccc21	> 83	> 50	> 50
3.7	5.6	1	CCCCCn1c(NC(=O)Cc2ccc(Cl)cc2)nc2ccccc21	> 83	> 50	> 50
3.6	4.7	1.6	CCCn1c(NC(=O)Cc2cccc(Cl)c2)nc2ccccc21	15	> 50	> 50
3.6	4.3	3.2	CCCn1c(NC(=O)Cc2ccccc2F)nc2ccccc21	> 83	> 50	> 50
3.6	4.6	2	CCCn1c(NC(=O)Cc2cccc(C)c2)nc2ccccc21	15	> 50	> 50
3.5	4.6	5	CCCn1c(NC(=O)CCc2ccccc2)nc2ccccc21	14	> 50	> 50
3.4	5.8	1	CCCn1c(NC(=O)Cc2ccc(-c3ccccc3)cc2)nc2ccccc21	> 83	> 50	> 50
3.2	4.3	2	CCCn1c(NC(=O)Cc2cccc(F)c2)nc2ccccc21	> 83	> 50	> 50
3.2	5.6	1	CCCn1c(NC(=O)Cc2ccc(OC(F)(F)F)cc2)nc2ccccc21	> 83	> 50	10
3.1	4.2	2.5	CCn1c(NC(=O)Cc2ccc(Cl)cc2)nc2ccccc21	> 83	> 50	40
2.9	4.9	1	CCCn1c(NC(=O)Cc2cccc(Br)c2)nc2ccccc21	> 83	> 50	> 50
2.8	5.5		CCCn1c(NC(=O)Cc2ccc(Cl)cc2)nc2cccc(Br)c21	> 83		
2.6	5.1	1	CCCn1c(NC(=O)Cc2cccc3ccccc23)nc2ccccc21	10	20	> 50
2.5	4.3	2.5	CCCn1c(NC(=O)Cc2ccc(F)cc2)nc2ccccc21	> 83	> 50	> 50
2.4	5	1.6	CCCn1c(NC(=O)CCCc2ccccc2)nc2ccccc21	> 83	> 50	16
2.4	5.3	0.5	CCCn1c(NC(=O)Cc2ccc(Cl)cc2)nc2ccc(Cl)cc21	> 83	> 50	6.3
2.3	4.7	2	CCCn1c(NC(=O)Cc2ccccc2Cl)nc2ccccc21	14	25	25
2.1	4.6	1.3	CCCn1c(NC(=O)/C=C/c2ccccc2)nc2ccccc21	> 83	40	20
2	4.9	1.6	CCCn1c(NC(=O)Cc2ccccc2Br)nc2ccccc21	> 83	20	> 50
1.5	5.5	0.4	CCCn1c(NC(=O)Cc2ccc(Cl)cc2)nc2ccc(Br)cc21	> 83	> 50	13
0.9	4.9	1.3	CCCn1c(NC(=O)Cc2ccc(Cl)cc2)nc2ccc(F)cc21	14	> 50	25
0.087			N=C(N)c1ccc(/N=N/Nc2ccc(C(=N)N)cc2)cc1 [DIMINAZENE DIACETURATE]	38.5		
0.038			COc1ccc(C[C@H](N)C(=O)N[C@H]2[C@@H](O)[C@H](n3cnc4c(N(C)C)ncnc43)O[C@@H]2CO)cc1 [PUROMYCIN]	0.23		
0.014			N=C(N)c1ccc(OCCCCCOc2ccc(C(=N)N)cc2)cc1 [PENTAMIDINE]	0.67		
